# Vif inh – HIV Vif self-association inhibitors, primary screen, imaging, HEK293T, single point. HEK293T cells, Vif self-association by quenched fluorescence, 24 h. inhibition, % at 7.49 µM. actives 0.35% (n = 340,000). AID 602346, 2012; in the data active means inhibition above about 50%, passing the limit was not always enough
# MITF TRPM1 HTS – activators of MITF-driven TRPM1 promoter reporter, primary screen, cell-based, SK-MEL-5, luciferase, single point. SK-MEL-5 TRPM1-promoter luciferase, 24 h; % of positive control, neutral wells = 0. activation, % at 12.5 µM. actives 0.75% (n = 300,000). AID 588334, 2011;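 active means mean activation of at least 80% with every replicate also reaching 80%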;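 further: 0% = neutral control wells and 100% = parthenolide positive control wells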
# Wnt act – Wnt/beta-catenin pathway activators, primary screen, cell-based, plate reader, single point; Wnt/beta-catenin reporter cell assay, activator; activation, % at 9.35 µM; actives 1.2% (n = 300,000); AID 743398, 2014; in the data active means activation above about 30%, passing the limit was not always enough;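 further: 0% = neutral control wells and 100% = positive control wells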
# esBAF inh – Bmi1 luciferase reporter increase in mESCs, primary screen, esBAF inhibitor project, mouse ES cells, Bmi1 luciferase knock-in, single point. AID 602393, 2012. reporter increase, % at 12.5 µM. 24 h; 100% = twice the neutral-well signal. actives 2% (n = 350,000); in the data active means activation above about 40%;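 further: 0% = median of the plate's neutral control wells and 100% = double that signal; a rise in the Bmi1 reporter signal indicates esBAF inhibition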
# Xi reactivation – activators of inactive X chromosome reactivation, primary screen, imaging, XiGFP fibroblasts, GFP high-content imaging, set 2; AID 743238, 2013; actives 0.055% (n = 360,000); XiGFP mouse fibroblasts, % GFP-positive cells imaging, 3 d; cells co-treated with 5-aza-dC sensitizer; scaled so ellipticine positive control = 100%; activation, % at 7.58 µM;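 active means mean normalized replicate activation at least 10% and every replicate at or above 10%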;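 further: 0% = median of on-plate neutral control wells and 100% = ellipticine 6 µM median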
#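 System: XiGFP fibroblasts, SV40-immortalized. Medium: DMEM plus 5-aza-dC sensitizer. Doses: single point. Timing: 3 d treatment, 15 min room-temperature fixation. Control set: ellipticine 6 µM.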
# Active calls of the source: *; x = not tested or not shown. Hits are enriched below; roughly 2.6% of the tested compounds scored in any of these assays.
SMILES,Vif inh,MITF TRPM1 HTS,Wnt act,esBAF inh,Xi reactivation
Cn1cccc1-c1cc(C(=O)N/N=C/c2ccc(F)cc2)[nH]n1,-20,2,2,1,0
O=C1Cc2c([nH]c3ccc(Br)cc23)-c2ccccc2N1,-11,x,96*,x,0
COc1ccc(/C=C/C(=O)NC(=S)Nc2ccccn2)cc1,13,55,12,48*,0
Nc1nc(CSC(=S)N2CCOCC2)nc(Nc2ccccc2)n1,1,118*,45*,x,0
CC(C)NC(=O)N(C)C[C@@H]1Oc2ccc(NS(=O)(=O)c3cccs3)cc2C(=O)N([C@@H](C)CO)C[C@H]1C,x,x,x,3,-1
S=c1[nH]ccn1-c1ccccc1Cl,1,x,3,x,0
Cc1cc(C)c(C#N)c(N2CCN(c3ccccc3)CC2)n1,x,1,4,-1,0
C[C@@H]1CN([C@@H](C)CO)C(=O)CCCn2cc(nn2)CO[C@@H]1CN(C)C(=O)Nc1ccccc1,x,x,x,-7,0
C[C@H](CO)N1C[C@H](C)[C@@H](CN(C)C(=O)CN(C)C)Oc2cc(C#Cc3cccnc3)ccc2S1(=O)=O,x,x,x,-10,-1
O=C(C[C@@H]1CC[C@H]2[C@@H](COC[C@H](O)CN2Cc2cccc(C(F)(F)F)c2)O1)NCc1ccccc1,x,x,x,2,0
N#C/C(=C/c1ccc(O)c(O)c1)c1nc2ccccc2[nH]1,3,37,4,57*,0
O=c1c2ccccc2nnn1Cc1ccccc1,-8,2,5,1,0
COCC(=O)NC[C@H]1N[C@H](CO)[C@@H]1c1ccc(C#CC2CCCCC2)cc1,x,x,x,x,0
CC(C)NC(=O)N(C)C[C@@H]1Oc2ccccc2C(=O)N(C)C[C@H]1C,x,x,x,x,0
Cc1ccc(C(=O)NCC(=O)N2CCN(S(=O)(=O)c3cccs3)CC2)s1,1,7,0,-3,0
COc1ccc(OCc2cc(C(=O)N(C)C(C)c3ccon3)no2)c(Cl)c1 (stereo not drawn),-7,69,19,73*,1
C[C@@H]1CCCCO[C@@H](CN(C)C(=O)c2ccccc2)[C@H](C)CN([C@H](C)CO)C(=O)c2cc(N(C)C)ccc2O1,x,x,x,2,0
C[C@@H]1CCCCO[C@@H](CN(C)C(=O)Nc2ccc3c(c2)OCO3)[C@H](C)CN([C@H](C)CO)C(=O)c2cc(NC(=O)c3ccccc3)ccc2O1,x,x,x,17,0
C[C@@H]1CCCCO[C@H](CN(C)Cc2ccccc2)[C@H](C)CN([C@H](C)CO)C(=O)c2cc(NC(=O)CCC(F)(F)F)ccc2O1,x,x,x,-2,0
COC(=O)c1ccccc1OCCCOc1ccc(C=O)cc1OC,5,44,x,70*,x
NS(=O)(=O)c1ccc(N=NN2CCCCC2)cc1,-3,46,39*,x,0
O=C(C[C@H]1C=C[C@@H](NC(=O)C2CC2)[C@@H](CO)O1)NC1CCC1,x,x,x,-1,0
COCC(=O)N1CCC2(CC1)CN(C(=O)CN1CCOCC1)[C@@H](CO)c1c2c2ccc(OC)cc2n1C,x,x,x,x,0
CO[C@@H]1CN(C)C(=O)c2cc(NC(C)=O)ccc2OC[C@H](C)N(Cc2ccccc2F)C[C@H]1C,x,x,x,0,0
CC(=O)C(C)Oc1ccc2c3c(c(=O)oc2c1C)CCCC3 (stereo not drawn),0,-10,-9,58*,x
O=C(O)c1ccc(-c2noc(-c3ccccc3Cl)n2)cc1,-5,13,39*,3,0
COc1ccc(-c2nnc(SC(C)C(=O)Nc3cccc(Cl)c3)o2)cc1 (stereo not drawn),2,87*,39*,40,x

# Screening results (PubChem)
